Test results as given in ChEMBL document CHEMBL3396998, “Synthesis and antitubercular evaluation of 4-carbonyl piperazine substituted 1,3-benzothiazin-4-one derivatives” (Bioorg Med Chem Lett, 2015).
≈ marks a conversion by molar mass, not a printed value.

Tests used:
[1] = Aqueous solubility of the compound by HPLC method; assay type: physicochemical; settings: water
[2] = Ratio of aqueous solubility of BTZ038 to aqueous solubility of the compound by HPLC method; assay type: physicochemical; settings: buffer
[3] = tested on: Mycobacterium tuberculosis; assay: Antitubercular activity against Mycobacterium tuberculosis H37Ra ATCC 25177 by MABA method; assay type: functional
[4] = Cytotoxicity against African green monkey Vero cells after 72 hrs by MTT assay; assay type: cell-based; settings: chlorocebus sabaeus
Summary of the method: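 Vero cells were exposed to each compound over a broad concentration range. Viability was read by MTT, and cytotoxicity was reported as IC50.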

[5] = Ratio of aqueous solubility of PBTZ169 to aqueous solubility of the compound by HPLC method; assay type: physicochemical; settings: buffer

Compound | solubility [1] | Ratio [2] | MIC90 [3] | CC50 at 72 h [4] | Ratio [5]
CCC(C)C(=O)N1CCN(c2nc(=O)c3cc(C(F)(F)F)cc([N+](=O)[O-])c3s2)CC1 (stereo not drawn) | 104 µg/mL (≈ 234 µM) | 100 | 0.008 µM (≈ 0.00356 µg/mL) | > 125 µM | 10
CCc1ccc(C(=O)N2CCN(c3nc(=O)c4cc(C(F)(F)F)cc([N+](=O)[O-])c4s3)CC2)cc1 | < 0.1 µg/mL | – | 0.031 µM (≈ 0.0153 µg/mL) | > 125 µM | –
O=C(C1CCCCC1)N1CCN(c2nc(=O)c3cc(C(F)(F)F)cc([N+](=O)[O-])c3s2)CC1 | 3.24 µg/mL (≈ 6.89 µM) | – | 0.031 µM (≈ 0.0146 µg/mL) | 88.7 µM | –
O=C(c1cccc(F)c1)N1CCN(c2nc(=O)c3cc(C(F)(F)F)cc([N+](=O)[O-])c3s2)CC1 | 0.2 µg/mL (≈ 0.415 µM) | – | 0.016 µM (≈ 0.00772 µg/mL) | > 125 µM | –
COc1cccc(C(=O)N2CCN(c3nc(=O)c4cc(C(F)(F)F)cc([N+](=O)[O-])c4s3)CC2)c1 | 0.91 µg/mL (≈ 1.84 µM) | – | 0.031 µM (≈ 0.0153 µg/mL) | > 125 µM | –
O=C(c1ccccc1F)N1CCN(c2nc(=O)c3cc(C(F)(F)F)cc([N+](=O)[O-])c3s2)CC1 | 3.1 µg/mL (≈ 6.43 µM) | – | 0.008 µM (≈ 0.00386 µg/mL) | > 125 µM | –
CC(C)CC(=O)N1CCN(c2nc(=O)c3cc(C(F)(F)F)cc([N+](=O)[O-])c3s2)CC1 | 66.3 µg/mL (≈ 149 µM) | – | 0.031 µM (≈ 0.0138 µg/mL) | > 125 µM | –
O=C(CC1CCCCC1)N1CCN(c2nc(=O)c3cc(C(F)(F)F)cc([N+](=O)[O-])c3s2)CC1 | 0.12 µg/mL (≈ 0.248 µM) | – | 0.016 µM (≈ 0.00775 µg/mL) | > 125 µM | –
O=c1nc(N2CCN(CC3CCCCC3)CC2)sc2c([N+](=O)[O-])cc(C(F)(F)F)cc12 [MACOZINONE] | 9.07 µg/mL (≈ 19.9 µM) | – | < 0.004 µM | > 125 µM | –
CCC(=O)N1CCN(c2nc(=O)c3cc(C(F)(F)F)cc([N+](=O)[O-])c3s2)CC1 | 3.29 µg/mL (≈ 7.9 µM) | – | 0.016 µM (≈ 0.00666 µg/mL) | > 125 µM | –
CC(C)(C)C1CCC(C(=O)N2CCN(c3nc(=O)c4cc(C(F)(F)F)cc([N+](=O)[O-])c4s3)CC2)CC1 (stereo not drawn) | < 0.1 µg/mL | – | 0.004 µM (≈ 0.00211 µg/mL) | > 125 µM | –
CSCC(=O)N1CCN(c2nc(=O)c3cc(C(F)(F)F)cc([N+](=O)[O-])c3s2)CC1 | 15.2 µg/mL (≈ 33.8 µM) | – | 0.13 µM (≈ 0.0583 µg/mL) | > 125 µM | –
O=C(c1ccccc1Cl)N1CCN(c2nc(=O)c3cc(C(F)(F)F)cc([N+](=O)[O-])c3s2)CC1 | 8.18 µg/mL (≈ 16.4 µM) | – | 0.016 µM (≈ 0.00798 µg/mL) | > 125 µM | –
CC(C)(C)C(=O)N1CCN(c2nc(=O)c3cc(C(F)(F)F)cc([N+](=O)[O-])c3s2)CC1 | 5.87 µg/mL (≈ 13.2 µM) | – | 0.031 µM (≈ 0.0138 µg/mL) | > 125 µM | –
COc1ccc(CC(=O)N2CCN(c3nc(=O)c4cc(C(F)(F)F)cc([N+](=O)[O-])c4s3)CC2)cc1 | 2.72 µg/mL (≈ 5.35 µM) | – | 0.13 µM (≈ 0.0661 µg/mL) | > 125 µM | –
O=C(C1CC1)N1CCN(c2nc(=O)c3cc(C(F)(F)F)cc([N+](=O)[O-])c3s2)CC1 | 52.9 µg/mL (≈ 123 µM) | – | 0.13 µM (≈ 0.0557 µg/mL) | > 125 µM | –

Compound | solubility [1] | Ratio [2] | MIC90 [3] | CC50 at 72 h [4] | Ratio [5]
O=C(C1CCC1)N1CCN(c2nc(=O)c3cc(C(F)(F)F)cc([N+](=O)[O-])c3s2)CC1 | 39.3 µg/mL (≈ 88.8 µM) | – | 0.031 µM (≈ 0.0137 µg/mL) | > 125 µM | –
COc1ccc(C(=O)N2CCN(c3nc(=O)c4cc(C(F)(F)F)cc([N+](=O)[O-])c4s3)CC2)cc1 | 0.22 µg/mL (≈ 0.445 µM) | – | 0.13 µM (≈ 0.0643 µg/mL) | > 125 µM | –
CCCC(=O)N1CCN(c2nc(=O)c3cc(C(F)(F)F)cc([N+](=O)[O-])c3s2)CC1 | 2.46 µg/mL (≈ 5.72 µM) | – | 0.13 µM (≈ 0.056 µg/mL) | > 125 µM | –
O=C(c1ccc(C(F)(F)F)cc1)N1CCN(c2nc(=O)c3cc(C(F)(F)F)cc([N+](=O)[O-])c3s2)CC1 | 7.53 µg/mL (≈ 14.1 µM) | – | 0.031 µM (≈ 0.0165 µg/mL) | > 125 µM | –
CC(=O)N1CCN(c2nc(=O)c3cc(C(F)(F)F)cc([N+](=O)[O-])c3s2)CC1 | 83.9 µg/mL (≈ 208 µM) | – | > 0.13 µM | > 125 µM | –
O=C(C1CCCC1)N1CCN(c2nc(=O)c3cc(C(F)(F)F)cc([N+](=O)[O-])c3s2)CC1 | 5.34 µg/mL (≈ 11.7 µM) | – | 0.016 µM (≈ 0.0073 µg/mL) | 120 µM | –
O=C(c1ccc(Cl)cc1)N1CCN(c2nc(=O)c3cc(C(F)(F)F)cc([N+](=O)[O-])c3s2)CC1 | 5.19 µg/mL (≈ 10.4 µM) | – | 0.016 µM (≈ 0.00798 µg/mL) | > 125 µM | –
O=C(c1ccccc1[N+](=O)[O-])N1CCN(c2nc(=O)c3cc(C(F)(F)F)cc([N+](=O)[O-])c3s2)CC1 | 2.15 µg/mL (≈ 4.22 µM) | – | 0.13 µM (≈ 0.0662 µg/mL) | > 125 µM | –
CC1COC2(CCN(c3nc(=O)c4cc(C(F)(F)F)cc([N+](=O)[O-])c4s3)CC2)O1 (racemic) | 0.94 µg/mL (≈ 2.18 µM) | – | 0.004 µM (≈ 0.00173 µg/mL) | > 125 µM | –
O=C(c1ccc(F)cc1)N1CCN(c2nc(=O)c3cc(C(F)(F)F)cc([N+](=O)[O-])c3s2)CC1 | 1.69 µg/mL (≈ 3.5 µM) | – | 0.031 µM (≈ 0.015 µg/mL) | > 125 µM | –
COc1ccccc1C(=O)N1CCN(c2nc(=O)c3cc(C(F)(F)F)cc([N+](=O)[O-])c3s2)CC1 | 13.6 µg/mL (≈ 27.4 µM) | – | 0.063 µM (≈ 0.0312 µg/mL) | > 125 µM | –
CCCCC(=O)N1CCN(c2nc(=O)c3cc(C(F)(F)F)cc([N+](=O)[O-])c3s2)CC1 | 42.5 µg/mL (≈ 95.6 µM) | – | 0.031 µM (≈ 0.0138 µg/mL) | > 125 µM | –
Cc1ccc(C(=O)N2CCN(c3nc(=O)c4cc(C(F)(F)F)cc([N+](=O)[O-])c4s3)CC2)cc1 | 6.7 µg/mL (≈ 14 µM) | – | 0.031 µM (≈ 0.0148 µg/mL) | > 125 µM | –
CC(C)(C)c1ccc(C(=O)N2CCN(c3nc(=O)c4cc(C(F)(F)F)cc([N+](=O)[O-])c4s3)CC2)cc1 | 1.25 µg/mL (≈ 2.4 µM) | – | 0.016 µM (≈ 0.00833 µg/mL) | > 125 µM | –
O=C(c1ccc([N+](=O)[O-])cc1)N1CCN(c2nc(=O)c3cc(C(F)(F)F)cc([N+](=O)[O-])c3s2)CC1 | 1.67 µg/mL (≈ 3.28 µM) | – | 0.063 µM (≈ 0.0321 µg/mL) | > 125 µM | –
O=C(N1CCN(c2nc(=O)c3cc(C(F)(F)F)cc([N+](=O)[O-])c3s2)CC1)C12CC3CC(CC(C3)C1)C2 | 2.95 µg/mL (≈ 5.65 µM) | – | 0.031 µM (≈ 0.0162 µg/mL) | > 125 µM | –
